Assay results taken from ChEMBL document CHEMBL1136807, “CC-1065 analogues bearing different DNA-binding subunits: synthesis, antitumor activity, and preliminary toxicity study” (J Med Chem, 2003).

Columns and labels:
Mus musculus [1] = assay: Increase in life span of mice bearing L1210 leukemia after administration of 298 […] compound; assay type: functional
Outline: (§1)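 In vivo antitumor test in mice bearing L1210 leukemia, read out as increase in life span (ILS). Body weight was monitored. The optimal dose was defined as the dose giving the best antitumor efficacy with body weight loss ≤15%.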

Mus musculus [2] = assay: Increase in life span of mice bearing L1210 leukemia after administration of 620 […] compound; assay type: functional; outline: as §1
Mus musculus [3] = assay: Increase in life span of mice bearing L1210 leukemia after administration of 498 […] compound; assay type: functional; outline: as §1
Mus musculus [4] = assay: Weight change in mice bearing L1210 leukemia after administration of 620 […] compound; assay type: functional
Mus musculus [5] = assay: Weight change in mice bearing L1210 leukemia after administration of 298 […] compound; assay type: functional
Mus musculus [6] = assay: Number of mice bearing L1210 leukemia that survived after 30 days, after administration of 498 µg/kg compound
L1210 = assay: Compound was tested in vitro against L1210 leukemia cells; assay type: functional, cell-based; conditions: Mus musculus
Outline: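 L1210 murine leukemia cells exposed to drug for 48 h; IC50 reported in nM.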

Mus musculus [7] = assay: Number of mice surviving on day 180 treated with 100 […] compound; 8/8; assay type: functional, organism-based
Mus musculus [8] = assay: Weight change in mice bearing L1210 leukemia after administration of 498 […] compound; assay type: functional
Mus musculus [9] = assay: Number of mice bearing L1210 leukemia that survived after 30 days, after administration of 620 […] compound; assay type: functional; outline: as §1
Mus musculus [10] = assay: Number of mice bearing L1210 leukemia that survived after 30 days, after administration of 298 […] compound; assay type: functional; outline: as §1
Mus musculus [11] = assay: Days until first mouse died treated with 100 […] compound; no death; assay type: functional, organism-based
Mus musculus [12] = assay: Increase in life span of mice bearing L1210 leukemia after administration of 250 […] compound; assay type: functional; outline: as §1
Mus musculus [13] = assay: Number of mice bearing L1210 leukemia that survived after 30 days, after administration of 500 µg/kg compound
Mus musculus [14] = assay: Number of mice surviving on day 180 treated with 2000 […] compound; 0/6; assay type: functional, organism-based
Mus musculus [15] = assay: Weight change in mice bearing L1210 leukemia after administration of 250 […] compound; assay type: functional
Mus musculus [16] = assay: Increase in life span of mice bearing L1210 leukemia after administration of 1000 […] compound; assay type: functional; outline: as §1
Mus musculus [17] = assay: Weight change in mice bearing L1210 leukemia after administration of 1000 […] compound; assay type: functional
Mus musculus [18] = assay: Number of mice bearing L1210 leukemia that survived after 30 days, after administration of 250 […] compound; assay type: functional; outline: as §1
Mus musculus [19] = assay: Days until first mouse died treated with 1000 […] compound; assay type: functional
Outline: (§2)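 Delayed-toxicity study in non-tumor-bearing BDF1 mice: single ip dose given on day 0, then animals observed for up to 180 days. Recorded the day the first mouse died and the number of mice alive on day 180, with 6–8 mice per group.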

Mus musculus [20] = assay: Number of mice bearing L1210 leukemia that survived after 30 days, after administration of 1000 […] compound; assay type: functional; outline: as §1
Mus musculus [21] = assay: Days until first mouse died treated with 2000 […] compound; assay type: functional; outline: as §2
Mus musculus [22] = assay: Weight change in mice bearing L1210 leukemia after administration of 500 […] compound; assay type: functional
Mus musculus [23] = assay: Increase in life span of mice bearing L1210 leukemia after administration of 500 […] compound; assay type: functional; outline: as §1
Mus musculus [24] = assay: Weight change in mice bearing L1210 leukemia after administration of 100 […] compound; assay type: functional
Mus musculus [25] = assay: Number of mice bearing L1210 leukemia that survived after 30 days, after administration of 100 […] compound; assay type: functional; outline: as §1
Mus musculus [26] = assay: Increase in life span of mice bearing L1210 leukemia after administration of 45 […] compound; assay type: functional; outline: as §1
Mus musculus [27] = assay: Increase in life span of mice bearing L1210 leukemia after administration of 100 […] compound; assay type: functional; outline: as §1
Mus musculus [28] = assay: Weight change in mice bearing L1210 leukemia after administration of 67 […] compound; assay type: functional
Mus musculus [29] = assay: Number of mice bearing L1210 leukemia that survived after 30 days, after administration of 67 […] compound; assay type: functional; outline: as §1
Mus musculus [30] = assay: Increase in life span of mice bearing L1210 leukemia after administration of 67 […] compound; assay type: functional; outline: as §1
Mus musculus [31] = assay: Number of mice bearing L1210 leukemia that survived after 30 days, after administration of 45 µg/kg compound
Mus musculus [32] = assay: Weight change in mice bearing L1210 leukemia after administration of 45 […] compound; assay type: functional

O=C(Nc1ccc2[nH]c(/C=C/C(=O)N3CC(CCl)c4c3cc(O)c3ccccc43)cc2c1)c1cc2ccccc2[nH]1 (racemic)
ILS at 298 mg/kg (Mus musculus [1]): 157% | ILS at 620 mg/kg (Mus musculus [2]): 147% | ILS at 498 mg/kg (Mus musculus [3]): 231% | Weight change (Mus musculus [4]): -13% | Weight change (Mus musculus [5]): 0% | Survivors (Mus musculus [6]): 1 | IC50 (L1210): 1 nM | No. of mice (Mus musculus [7]): Mice surviving 8/8 | Weight change (Mus musculus [8]): 0% | Survivors (Mus musculus [9]): 0 | Survivors (Mus musculus [10]): 0 | Days (Mus musculus [11]): No death

CC(=O)Nc1ccc2[nH]c(C(=O)Nc3ccc4[nH]c(C(=O)N5CC(CCl)c6c5cc(O)c5ccccc65)cc4c3)cc2c1 (racemic)
IC50 (L1210): 2.5 nM

CC(=O)Nc1cc(C(=O)Nc2cc(C(=O)N3CC(CCl)c4c3cc(O)c3ccccc43)n(C)c2)n(C)c1 (racemic)
ILS at 250 mg/kg (Mus musculus [12]): 31% | Survivors (Mus musculus [13]): 0 | No. of mice (Mus musculus [14]): Mice surviving 0/6 | Weight change (Mus musculus [15]): 7% | IC50 (L1210): 44 nM | ILS at 1000 mg/kg (Mus musculus [16]): 77% | Weight change (Mus musculus [17]): -6% | Survivors (Mus musculus [18]): 0 | Days (Mus musculus [19]): 60 | Survivors (Mus musculus [20]): 0 | Days until first death (Mus musculus [21]): 29 days | Weight change (Mus musculus [22]): 5% | ILS at 500 mg/kg (Mus musculus [23]): 31%

O=C(Nc1ccc2[nH]c(C(=O)N3CC(CCl)c4c3cc(O)c3ccccc43)cc2c1)c1cc2cc(F)ccc2[nH]1 (racemic)
Weight change (Mus musculus [24]): -7% | Survivors (Mus musculus [25]): 0 | ILS at 45 mg/kg (Mus musculus [26]): 137% | ILS at 100 mg/kg (Mus musculus [27]): 158% | Weight change (Mus musculus [28]): -2% | IC50 (L1210): 0.29 nM | No. of mice (Mus musculus [7]): Mice surviving 8/8 | Survivors (Mus musculus [29]): 0 | ILS at 67 mg/kg (Mus musculus [30]): 160% | Survivors (Mus musculus [31]): 0 | Weight change (Mus musculus [32]): 2% | Days (Mus musculus [11]): No death

COc1cccc2c1C(=O)c1c(O)c3c(c(O)c1C2=O)C[C@@](O)(C(=O)CO)C[C@@H]3O[C@H]1C[C@H](N)[C@H](O)[C@H](C)O1 [DOXORUBICIN]
IC50 (L1210): 179 nM

O=C(Nc1ccc2[nH]c(C(=O)N3CC(CCl)c4c3cc(O)c3ccccc43)cc2c1)c1cc2cc([N+](=O)[O-])ccc2o1 (racemic)
Weight change (Mus musculus [24]): -5% | Survivors (Mus musculus [25]): 0 | ILS at 45 mg/kg (Mus musculus [26]): 120% | ILS at 100 mg/kg (Mus musculus [27]): 173% | Weight change (Mus musculus [28]): -2% | IC50 (L1210): 0.44 nM | No. of mice (Mus musculus [7]): Mice surviving 8/8 | Survivors (Mus musculus [29]): 0 | ILS at 67 mg/kg (Mus musculus [30]): 147% | Survivors (Mus musculus [31]): 0 | Weight change (Mus musculus [32]): 2% | Days (Mus musculus [11]): No death
